# CRFR2-BP ag = agonists of CRF-BP/CRF-R2 complex, primary screen, cell-based, HEK293, calcium dye fluorescence, uHTS; CRF-binding protein / CRF receptor 2 complex (human); calcium dye fluorescence (FLIPR); percent of saturating CRF peptide response; activation, % at 13.2 µM; 350,000 compounds, 0.46% hits; AID 588473, 2011;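 active means activation of at least 50%, plus an integration ratio under a set limit after plate pattern correction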;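 further: plate controls were neutral control wells without compound for no effect and CRF at EC100 for full effect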
# TRPN1 ag = zebrafish TRPN1 channel agonists, primary screen, cell-based, HEK293, calcium fluorescence; transient receptor potential cation channel N1 (TRPN1/NompC), Danio rerio; HEK293 zebrafish TRPN1-YFP, Fluo-8 calcium fluorescence; 100% = response to 87 µM carbachol; activation, % at 3 µM; 220,000 compounds, 0.18% hits;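 active means activation above its plate's cutoff, the mean activation of test wells on that plate plus 3 SD, cut at about 19% in these data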;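 further: 0% = DMSO alone and 100% = 87 µM carbachol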
#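 Material – zebrafish TRPN1-YFP in HEK293 cells · Doses – 3 µM single point · Schedule – dye 1 h 37 °C plus 30 min RT · Signal – Fluo-8 calcium fluorescence, excitation 470-495 nm, emission 515-575 nm · Read-out – % activation versus carbachol response · Control set – carbachol high, DMSO low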
# CRFBP-R2 block = antagonists of CRF-BP/CRF-R2 complex, primary screen, cell-based, HEK293, calcium dye fluorescence, uHTS. inhibition, % at 11.8 µM. 350,000 compounds, 0.59% hits. CRF-induced calcium fluorescence. AID 588475, 2011;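 active means inhibition of the ligand-induced calcium signal above about 50% at the single tested concentration, limit read from the data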
# TRPML3 agonist = human TRPML3 channel agonists, primary screen, cell-based, HEK293 TRPML3-YFP, Fluo-8 calcium fluorescence, 3 µM | 100% = the carbachol control signal | activation, % at 3 µM | Mucolipin-3 (Homo sapiens), Q8TDD5 | 220,000 compounds, 0.29% hits;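 active means activation above its plate's cutoff, the mean activation of the plate's test wells plus 3 SD, cut at about 12% in these data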;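 further: 0% = DMSO only wells and 100% = carbachol wells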
# Target sequence (Q8TDD5 whole entry, looked up): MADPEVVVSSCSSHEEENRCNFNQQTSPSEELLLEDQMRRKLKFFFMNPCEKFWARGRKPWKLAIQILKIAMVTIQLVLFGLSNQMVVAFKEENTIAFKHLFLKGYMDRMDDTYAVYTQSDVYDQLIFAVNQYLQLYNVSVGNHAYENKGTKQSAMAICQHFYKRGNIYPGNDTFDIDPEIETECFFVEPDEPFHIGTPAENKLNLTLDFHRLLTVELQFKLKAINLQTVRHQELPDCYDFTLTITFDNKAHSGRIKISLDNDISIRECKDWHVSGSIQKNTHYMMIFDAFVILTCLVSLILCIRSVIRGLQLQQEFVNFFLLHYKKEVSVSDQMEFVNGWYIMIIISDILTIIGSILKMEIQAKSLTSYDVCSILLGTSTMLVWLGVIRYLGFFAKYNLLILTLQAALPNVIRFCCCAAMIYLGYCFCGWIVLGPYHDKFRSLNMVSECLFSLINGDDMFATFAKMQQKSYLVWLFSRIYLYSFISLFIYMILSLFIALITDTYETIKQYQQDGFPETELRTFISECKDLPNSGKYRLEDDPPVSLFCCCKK
#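 system = HEK293 cells stably carrying human TRPML3-YFP | doses = one concentration, 3 µM nominal, 0.3% DMSO | timing = dye loading 1 h 37 °C then 30 min ambient, 125 s read | detection = Fluo-8 calcium dye fluorescence, ex 470-495, em 515-575 nm | benchmarks = high control carbachol 87 µM, low control DMSO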
# The depositor's hits bear a star; i = inactive; / = no result shown; + = active, no number. Only some compounds are listed: those with a hit (about 1.2% of all), similar ones and a draw of the others.
SMILES,CRFR2-BP ag,TRPN1 ag,CRFBP-R2 block,TRPML3 agonist
CC(=O)N[C@@H](CC(=O)N[C@H](CCC(=O)O)C(=O)O)C(=O)O,-1,/,1,/
N#CNC(=Nc1cccc(F)c1)SCc1ccccc1F,48,16,85*,9
O=C(COc1cccc2c1CCN(Cc1ccc(Br)cc1)C2=O)N1CCOCC1,6,3,45,2
Cc1ccc(CN2C(=O)N/C(=C\c3ccc(N4CCOCC4)cc3)C2=O)cc1,4,-1,-5,1
OCCC1CN(Cc2ccn[nH]2)CCN1Cc1ccc(F)c(F)c1 (stereo not given),-1,2,20,1
CC[C@H]1C(c2ccc(F)cc2)=NN(c2ccccc2)[C@@H]1CO,3,/,-8,/
COCc1ccc(CN2CCC(C(=O)Nc3cccc(-c4cscn4)c3)CC2)o1,2,/,90*,/
CCCCc1cc(=O)oc2cc(OC(C)C(=O)NCCN3CCOCC3)ccc12 (stereo not given),0,/,-17,/
COc1ccccc1C1c2c(oc3ccc(Cl)cc3c2=O)C(=O)N1c1cc(C)on1 (stereo not given),/,2,/,1
N#C/C(=C/c1ccc(N2CCOCC2)o1)C(=O)NC1CCCCC1,50*,6,-37,4
COC(=O)C1=C(C)N(Cc2ccccc2)C(=S)N[C@H]1c1cccc(F)c1,0,/,55*,/
CCc1ccc(-c2cc(C)no2)cc1S(=O)(=O)Nc1cc(C)on1,0,/,13,/
CCCCCCCCNC(=O)/C(C#N)=C/c1ccccc1[N+](=O)[O-],62*,0,-97,3
NS(=O)(=O)c1ccc(NC(=S)Nc2ccc(F)c(F)c2)cc1,7,0,69*,1
CCc1sc(C(=O)NCCc2ccc(S(N)(=O)=O)cc2)cc1Br,-9,-2,61*,-1
Cc1cc(C)nc(SCc2ccc(C(=O)NNC(=O)Nc3cccc(Cl)c3)cc2)n1,0,0,70*,0
CC1(C)C(=O)OC(c2cccn2-c2ccc([N+](=O)[O-])cc2)C2(CCCCC2)C1=O (stereo not given),263*,2,-336,0
CCN1CCCC1CN(Cc1cc2ccc(C)cc2[nH]c1=O)C(=S)Nc1ccccc1C(=O)OC (stereo not given),-3,1,-18,1
Cc1cccc(-n2c(C)cc(C=C3C(=O)c4ccccc4C3=O)c2C)c1,51*,1,-13,1
COc1cc(/C=C/C(=O)/C=C(O)/C=C/c2ccc(O)c(OC)c2)ccc1O,130*,/,-75,/
COc1ccc(CN=C2NN=C(c3ccc(Cl)cc3)CS2)cc1,-2,-1,14,0
Cc1cc(C)c(C(=O)Cn2cnc3cc([N+](=O)[O-])ccc3c2=O)cc1C,-2,1,-9,0
Cc1c(C(=O)NN)nn(-c2ccc(Cl)cc2)c(=O)c1C#N,1,0,82*,0
COc1ccc(NC(=S)NCc2cccs2)cc1,-4,-1,30,0
COc1cc(/C=C2\SC(=S)N(NS(=O)(=O)c3ccccc3)C2=O)cc(OC)c1OC,0,-1,27,0
SMILES,CRFR2-BP ag,TRPN1 ag,CRFBP-R2 block,TRPML3 agonist
COc1cccc(CNC(=O)c2cc(S(=O)(=O)N3CCOCC3)ccc2N2CCCC2)c1,0,/,-4,/
O=C(c1ccc2snnc2c1)N1CCN(c2ccccn2)CC1,0,0,79*,0
CC(=O)Nc1ccc(NC(=O)c2nc(S(=O)(=O)Cc3cccc(C)c3)ncc2Cl)cc1,-1,/,73*,/
O=S(=O)(NC1CCCCC1N1CCC(O)CC1)c1ccccc1 (stereo not given),5,/,7,/
COc1ccc(NC(=O)CNCCC2=CCCCC2)cc1,-2,0,-2,0
CSc1ccccc1C(=O)NC1CCCN(Cc2ccccc2F)C1 (stereo not given),-2,/,9,/
CCOC(=O)C1CCN(C(=O)c2cc3ccc(OC)cc3[nH]2)CC1,1,/,13,/
CCOC1=C/C(=C/c2c(N)n3nc(-c4ccccc4)sc3nc2=O)C=CC1=O,73*,1,-134,0
CN1CCN(CC(=O)Nc2ccccc2Sc2ccccc2)CC1,-2,0,48,1
COc1cc(/C=C/C(=O)CC(=O)/C=C/c2ccc(O)c(OC)c2)ccc1O,214*,11,-188,8
CCN(CC)C(=O)[C@H]1CC(CC(=O)NC/C=C(\C)CCC=C(C)C)C(=O)N2CCc3c([nH]c4ccc(OC)cc34)[C@]12C (stereo not given in full),-7,/,78*,/
Cc1ccc(OCC(=O)NNC(=S)NC(=O)c2cccs2)c(C)c1,50*,/,-15,/
O=C(CNS(=O)(=O)c1cccs1)NCCc1ccc(Cl)cc1,-2,/,56*,/
COc1cccc(CN2CCN(Cc3cc(OC)c(OC)cc3[N+](=O)[O-])CC2)c1,1,0,64*,0
CCCCN(C)C1=CC2=CC(=C(C#N)C#N)CCC2CC1 (stereo not given),494,239*,i,225*
O=C1c2ccccc2CN1C(CO)Cc1ccccc1 (stereo not given),-1,/,21,/
CCN(CC)c1ccc2cc(C(N)=O)c(=N)oc2c1,258*,1,-249,1
O=C(Nc1nc2ccccc2s1)c1cccc(S(=O)(=O)N2CCc3ccccc32)c1,2,1,-4,0
COc1ccccc1N=Cc1c(C)[nH]n(-c2ccc(C)cc2C)c1=O,1,2,5,0
c1cncc(-c2ccc3ncnc(NCc4cccs4)c3c2)c1,0,/,0,/
Cc1cc(/C=C2\SC(=S)N(Cc3ccco3)C2=O)c(C)n1-c1cccnc1,55*,2,-36,1
O=C(NC(=S)NNC(=O)c1cccs1)c1ccccc1,27,/,-7,/
O=C(CCc1ccccc1)Nc1c(F)cccc1F,-2,-1,52*,1
CSc1ccc(C=NNc2ccc(S(=O)(=O)Nc3ccccc3C(=O)O)cc2[N+](=O)[O-])cc1,0,/,20,/
CN1/C(=C\C=C(/C#N)C(=O)Nc2ccc(Cl)cc2)C(C)(C)c2ccccc21,141*,5,-193,0
CC[C@]12c3[nH]c4ccc(OC)cc4c3CCN1C(=O)C(CC(=O)NCCN1CCOCC1)C[C@@H]2C(=O)N1CCN(C(=O)c2ccco2)CC1 (stereo not given in full),-1,/,-5,/
Cc1ccccc1CNC(=O)Nc1cccs1,19,0,53*,0
O=C1C(=O)N(CCCN2CCOCC2)C(c2cccs2)/C1=C(/O)c1ccc2c(c1)OCO2 (stereo not given),/,1,/,1
CCc1nc2n(n1)C(O)c1cc([N+](=O)[O-])ccc1S2 (stereo not given),1,1,-9,0

# Screening data (PubChem)
